Measurements from ChEMBL document CHEMBL1127808, “Structure-distribution relationships for metal-labeled myocardial imaging agents: comparison of a series of cationic gallium (III) complexes with hexadentate bis(salicylaldimine) ligands” (J Med Chem, 1994).

Tests used:
Format in all cases: functional
Rattus norvegicus [1] = test: Retention of tracer Gallium in blood of rats after intravenous administration and Gallium-67 Bis(salicylaldimine) after 120 min
Summary of the method: (§1)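 Male Sprague-Dawley rats under ether anesthesia received a femoral vein bolus of no-carrier-added 67Ga complex (1–3 μCi, 0.1–0.2 mL; 5% ethanol in 0.16 M NaCl with 5–10% propylene glycol, filtered 0.2 μm). Injected dose was found by weighing the syringe. Rats were decapitated at 1 or 120 min. Organs were blotted, weighed and gamma counted against an injectate standard, giving percent injected dose per organ. Blood was taken as 7% of body mass. Mean ± SD, n = 3–4.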

Rattus norvegicus [2] = test: Retention of tracer Gallium in blood of rats after intravenous administration and Gallium-67 Bis(salicylaldimine) after 1 min; summary of the method: as §1
Rattus norvegicus [3] = test: Retention of tracer Gallium in heart of rats after intravenous administration and Gallium-67 Bis(salicylaldimine) after 120 min; summary of the method: as §1
Rattus norvegicus [4] = test: Retention of tracer Gallium in heart of rats after intravenous administration and Gallium-67 Bis(salicylaldimine) after 1 min; summary of the method: as §1
Rattus norvegicus [5] = test: Retention of tracer Gallium in kidney of rats after intravenous administration and Gallium-67 Bis(salicylaldimine) after 1 min; summary of the method: as §1
Rattus norvegicus [6] = test: Retention of tracer Gallium in liver of rats after intravenous administration and Gallium-67 Bis(salicylaldimine) after 1 min; summary of the method: as §1
Rattus norvegicus [7] = test: Retention of tracer Gallium in lung of rats after intravenous administration and Gallium-67 Bis(salicylaldimine) after 120 min; summary of the method: as §1
Rattus norvegicus [8] = test: Retention of tracer Gallium in liver of rats after intravenous administration and Gallium-67 Bis(salicylaldimine) after 120 min; summary of the method: as §1
Rattus norvegicus [9] = test: Retention of tracer Gallium in lung of rats after intravenous administration and Gallium-67 Bis(salicylaldimine) after 1 min; summary of the method: as §1
[10] = Ratio of retention of tracer Gallium in Heart to blood was determined after intravenous administration to rats after 120 min
Summary of the method: (§2)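 Heart-to-liver and heart-to-blood ratios were calculated from percent injected dose per gram of tissue. No-carrier-added 67Ga complex (1–3 μCi, 0.1–0.2 mL) in 5% ethanol/saline with 5–10% propylene glycol, radiochemical purity >98%, was given as a femoral vein bolus to male Sprague-Dawley rats under ether anesthesia. Rats were decapitated at 1, 15 or 120 min and tissues gamma counted. Mean ± SD, n = 3–4.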

[11] = Ratio of retention of tracer Gallium in Heart to Liver was determined after intravenous administration to rats after 120 min; summary of the method: as §2
[12] = Ratio of retention of tracer Gallium in Heart to Liver was determined after intravenous administration to rats after 15 min; summary of the method: as §2
[13] = Ratio of retention of tracer Gallium in Heart to Liver was determined after intravenous administration to rats after 1 min; summary of the method: as §2
[14] = Ratio of retention of tracer Gallium in Heart to blood was determined after intravenous administration to rats after 15 min; summary of the method: as §2
[15] = Ratio of retention of tracer Gallium in Heart to blood was determined after intravenous administration to rats after 1 min; summary of the method: as §2
Rattus norvegicus [16] = test: Retention of tracer Gallium in kidney of rats after intravenous administration and Gallium-67 Bis(salicylaldimine) after 120 min; summary of the method: as §1
Rattus norvegicus [17] = test: Retention of tracer Gallium in kidney of rats after intravenous administration and Gallium-67 Bis(salicylaldimine) after 120 min was determined; summary of the method: as §1
Rattus norvegicus [18] = test: Retention of tracer Gallium in kidney of rats after intravenous administration and Gallium-67 Bis(salicylaldimine) after 1 min was determined; summary of the method: as §1

| SMILES | Injected dose (Rattus norvegicus [1]) | Injected dose (Rattus norvegicus [2]) | Injected dose (Rattus norvegicus [3]) | Injected dose (Rattus norvegicus [4]) | Injected dose (Rattus norvegicus [5]) | Injected dose (Rattus norvegicus [6]) | Injected dose (Rattus norvegicus [7]) | Injected dose (Rattus norvegicus [8]) | Injected dose (Rattus norvegicus [9]) | Ratio [10] | Ratio [11] | Ratio [12] | Ratio [13] | Ratio [14] | Ratio [15] | Injected dose (Rattus norvegicus [16]) | Injected dose (Rattus norvegicus [17]) | Injected dose (Rattus norvegicus [18]) |
| --- | --- | --- | --- | --- | --- | --- | --- | --- | --- | --- | --- | --- | --- | --- | --- | --- | --- | --- |
| COc1ccc(O)c(/C=N/CCCNCCNCCC/N=C/c2cc(OC)ccc2O)c1 | 1.11% | 7.55% | 0.23% | 0.34% | 7.64% | 26.5% | 0.18% | 6.8% | 0.79% | 4.3 | 0.42 | 0.19 | 0.15 | 2.6 | 0.89 | 1.19% | – | – |
| COc1cc(O)c(/C=N/CCCNCCNCCC/N=C/c2c(O)cc(OC)cc2OC)c(OC)c1 | 0.33% | 8.49% | 0.86% | 1.04% | 5.26% | 43% | 0.52% | 3.1% | 0.92% | 45.6 | 4.1 | 0.56 | 0.32 | 18.1 | 2.3 | 2.17% | – | – |
| COc1cc(C)c(/C=N/CCCNCCNCCC/N=C/c2c(C)cc(OC)cc2O)c(O)c1 | 0.43% | 5.94% | 1.03% | 1.08% | 5.39% | 28.8% | 0.55% | 3.4% | 0.88% | 45.1 | 3.6 | – | 0.45 | – | 3.4 | 1.94% | – | – |
| COc1cc(O)c(/C=N\CC(C)(C)CNCCNCC(C)(C)C/N=C/c2c(O)cc(OC)cc2OC)c(OC)c1 | 0.45% | 18.8% | 1.01% | 1.03% | 8.33% | 50.6% | 0.64% | 3.9% | 1.63% | 44.5 | 3.24 | 0.32 | 0.23 | 9.6 | 1.1 | 5.4% | – | – |
| COc1ccc(/C=N/CCCNCCNCCC/N=C/c2ccc(OC)cc2O)c(O)c1 | 0.42% | 4.44% | 0.65% | 0.67% | 8.42% | 25.2% | 0.38% | 5.1% | 1.05% | 30.6 | 1.6 | 0.62 | 0.32 | 17.6 | 2.99 | 1.69% | – | – |
| COc1cc(O)c(/C=N/CCCNCCNCCC/N=C/c2cc(C)c(OC)cc2O)cc1C | 0.61% | 7.79% | 0.89% | 0.88% | – | 39.5% | 0.42% | 5.3% | 0.79% | 30 | 1.92 | – | 0.14 | – | 2.1 | – | 2.74% | 5.14% |
| CCN(CC)c1ccc(/C=N/CCCNCCNCCC/N=C/c2ccc(N(CC)CC)cc2O)c(O)c1 | 1.27% | 11.1% | 0.65% | 0.69% | 6.33% | 38.1% | 0.67% | 9.7% | 1.26% | 9.2 | 0.86 | 0.28 | 0.24 | 4.5 | 1.22 | 4.67% | – | – |
| CCN(CC)c1ccc(/C=N\CC(C)(C)CNCCNCC(C)(C)C/N=C/c2ccc(N(CC)CC)cc2O)c(O)c1 | 1.06% | 30.6% | 0.4% | 0.66% | 4.25% | 47% | 1.31% | 11.1% | 5.3% | 8.1 | 0.5 | 0.13 | 0.17 | 1.9 | 0.45 | 5.17% | – | – |
| Oc1ccccc1/C=N/CCCNCCNCCC/N=C/c1ccccc1O | 0.64% | 4.21% | 0.41% | 0.45% | 9.84% | 26.7% | 0.28% | 5.3% | 1% | 12.2 | 0.9 | 0.51 | 0.2 | 8.3 | 2.15 | 1.4% | – | – |
| CCOc1cc(C)c(/C=N/CCCNCCNCCC/N=C/c2c(C)cc(OCC)cc2O)c(O)c1 | 0.42% | 7.73% | 0.87% | 0.91% | 5.24% | 29.5% | 0.49% | 3% | 0.8% | 40.5 | 2.7 | 0.73 | 0.29 | 20.9 | 2.2 | 2.42% | – | – |
| CC(C)c1ccc(O)c(/C=N/CCCNCCNCCC/N=C/c2cc(C(C)C)ccc2O)c1 | 1.21% | 23.4% | 0.55% | 0.67% | 6.02% | 49.2% | 0.36% | 8.5% | 1.06% | 8.6 | 0.75 | – | 0.16 | – | 0.54 | 3.95% | – | – |
